Measurements taken from ChEMBL document CHEMBL5214961, “Novel Allosteric Inhibitor-Derived AKT Proteolysis Targeting Chimeras (PROTACs) Enable Potent and Selective AKT Degradation in KRAS/BRAF Mutant Cells” (J Med Chem, 2022).
Activity calls are given as the source filed them. The rule behind the calls is not given here.

Experiments:
[1] = biological target: von Hippel-Lindau disease tumor suppressor/RAC-alpha serine/threonine-protein kinase (Homo sapiens) (UniProt P31749+P40337); experiment: Protac activity at VHL/AKT in human PC-3 cells assessed as reduction in total Akt level at 1 uM incubated for 24 hrs by Western blot analysis; format: cell-based
von Hippel-Lindau disease tumor suppressor/RAC-alpha serine/threonine-protein kinase (Homo sapiens), sequence (P31749 whole entry, looked up): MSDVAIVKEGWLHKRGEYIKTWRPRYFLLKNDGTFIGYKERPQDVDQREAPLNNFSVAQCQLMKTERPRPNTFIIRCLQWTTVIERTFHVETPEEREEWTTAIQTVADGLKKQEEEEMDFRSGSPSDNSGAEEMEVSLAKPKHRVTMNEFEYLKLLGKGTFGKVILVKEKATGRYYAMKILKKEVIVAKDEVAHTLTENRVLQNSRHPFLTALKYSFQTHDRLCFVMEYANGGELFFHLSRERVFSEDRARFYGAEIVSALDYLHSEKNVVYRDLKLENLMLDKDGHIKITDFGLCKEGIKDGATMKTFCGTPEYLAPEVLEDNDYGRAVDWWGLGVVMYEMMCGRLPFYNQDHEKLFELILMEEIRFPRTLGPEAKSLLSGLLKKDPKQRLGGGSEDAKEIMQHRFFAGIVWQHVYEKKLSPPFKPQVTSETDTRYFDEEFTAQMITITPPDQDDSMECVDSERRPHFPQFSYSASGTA
von Hippel-Lindau disease tumor suppressor/RAC-alpha serine/threonine-protein kinase (Homo sapiens), sequence (P40337 whole entry, looked up): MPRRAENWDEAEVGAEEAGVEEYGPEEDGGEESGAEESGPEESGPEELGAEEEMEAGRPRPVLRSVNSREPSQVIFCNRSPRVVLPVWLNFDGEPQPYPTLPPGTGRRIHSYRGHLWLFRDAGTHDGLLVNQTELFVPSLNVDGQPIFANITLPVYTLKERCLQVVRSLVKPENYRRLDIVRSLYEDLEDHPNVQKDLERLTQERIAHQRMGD
In short: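 Cells grown in DMEM with 10% FBS at 37 °C, 5% CO2, then exposed to compound at 1 μM for 24 h. Lysates made in 2X urea/SDS sample buffer, run on 4–12% Bis-Tris gels, transferred to PVDF, probed for total AKT overnight at 4 °C; HRP/chemiluminescence detection with β-actin as loading control.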

PC-3 = experiment: Inhibition of colony formation in human PC-3 cells at 0.1 to 10 uM incubated for 2 weeks with media replacement for every 2 days by crystal violet staining based analysis; format: functional, cell-based; conditions: dose 0.1-10 µM
In short: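 PC3 cells kept 14 days with compound; compound-containing medium replenished every two days. Viable cells stained with 0.5% crystal violet.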

[2] = biological target: RAC-beta serine/threonine-protein kinase (Homo sapiens, UniProt P31751); experiment: Inhibition of AKT2 (unknown origin) preincubated for 20 mins followed by [33P]-ATP addition measured after 120 mins by hotspot kinase assay
RAC-beta serine/threonine-protein kinase, sequence (P31751 whole entry): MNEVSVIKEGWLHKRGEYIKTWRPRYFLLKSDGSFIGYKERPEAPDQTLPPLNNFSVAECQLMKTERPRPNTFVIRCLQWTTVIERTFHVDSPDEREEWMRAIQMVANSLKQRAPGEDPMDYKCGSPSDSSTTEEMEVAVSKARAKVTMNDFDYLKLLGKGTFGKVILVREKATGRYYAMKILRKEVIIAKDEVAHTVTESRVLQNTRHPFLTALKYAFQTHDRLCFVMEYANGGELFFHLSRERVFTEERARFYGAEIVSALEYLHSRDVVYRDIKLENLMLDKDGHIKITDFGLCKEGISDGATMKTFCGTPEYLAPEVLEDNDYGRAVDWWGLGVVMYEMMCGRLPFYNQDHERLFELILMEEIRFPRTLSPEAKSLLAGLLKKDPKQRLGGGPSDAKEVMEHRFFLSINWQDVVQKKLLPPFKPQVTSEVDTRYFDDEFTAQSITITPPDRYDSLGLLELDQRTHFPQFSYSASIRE

[3] = biological target: RAC-alpha serine/threonine-protein kinase (Homo sapiens, UniProt P31749); experiment: Inhibition of AKT1 (unknown origin) preincubated for 20 mins followed by [33P]-ATP addition measured after 120 mins by hotspot kinase assay
RAC-alpha serine/threonine-protein kinase, sequence (P31749 whole entry): as the sequence (P31749 whole entry, looked up) above

[4] = biological target: RAC-gamma serine/threonine-protein kinase (Homo sapiens, UniProt Q9Y243); experiment: Inhibition of AKT3 (unknown origin) preincubated for 20 mins followed by [33P]-ATP addition measured after 120 mins by hotspot kinase assay
RAC-gamma serine/threonine-protein kinase, sequence (Q9Y243 whole entry): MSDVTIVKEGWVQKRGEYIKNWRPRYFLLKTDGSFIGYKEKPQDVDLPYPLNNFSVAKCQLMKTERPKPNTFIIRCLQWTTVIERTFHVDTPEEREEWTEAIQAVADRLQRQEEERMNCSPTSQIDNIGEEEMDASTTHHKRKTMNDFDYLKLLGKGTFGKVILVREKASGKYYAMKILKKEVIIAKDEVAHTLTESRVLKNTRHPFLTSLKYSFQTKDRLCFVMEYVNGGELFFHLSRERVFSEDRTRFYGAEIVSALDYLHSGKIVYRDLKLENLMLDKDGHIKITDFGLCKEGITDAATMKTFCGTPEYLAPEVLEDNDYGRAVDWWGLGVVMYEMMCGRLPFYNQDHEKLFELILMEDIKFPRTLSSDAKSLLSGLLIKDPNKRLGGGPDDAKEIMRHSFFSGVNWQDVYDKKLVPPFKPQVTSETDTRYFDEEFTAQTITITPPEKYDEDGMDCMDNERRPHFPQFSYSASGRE

SW-620 = experiment: Antiproliferative activity against human SW620 cells harboring KRAS mutant assessed as inhibition of cell growth incubated for 5 days by IncuCyte live-cell imaging analysis; format: functional, cell-based; conditions: SW-620, 120 h

| Activity [1] | Compound | other results |
| --- | --- | --- |
| Active | Cc1ncsc1-c1ccc(CNC(=O)[C@@H]2C[C@@H](O)CN2C(=O)[C@@H](NC(=O)CCOCCOCCOCCOCCOCCC(=O)NCCc2cccc(-c3ccc4nc(-c5cccnc5N)n(-c5ccc(C6(N)CCC6)cc5)c4n3)c2)C(C)(C)C)cc1 |  |
| Active | Cc1ncsc1-c1ccc(CNC(=O)[C@@H]2C[C@@H](O)CN2C(=O)[C@@H](NC(=O)CCCCCCCCC(=O)NCCc2cccc(-c3ccc4nc(-c5cccnc5N)n(-c5ccc(C6(N)CCC6)cc5)c4n3)c2)C(C)(C)C)cc1 | inhibition (PC-3): Active |
| Active | Cc1ncsc1-c1ccc(CNC(=O)[C@@H]2C[C@@H](O)CN2C(=O)[C@@H](NC(=O)CCCCCCCNC(=O)CCc2cccc(-c3ccc4nc(-c5cccnc5N)n(-c5ccc(C6(N)CCC6)cc5)c4n3)c2)C(C)(C)C)cc1 |  |
| Active | Cc1ncsc1-c1ccc(CNC(=O)[C@@H]2C[C@@H](O)CN2C(=O)[C@@H](NC(=O)CCCCCCCCCNC(=O)CCc2cccc(-c3ccc4nc(-c5cccnc5N)n(-c5ccc(C6(N)CCC6)cc5)c4n3)c2)C(C)(C)C)cc1 |  |
| Active | Cc1ncsc1-c1ccc(CNC(=O)[C@@H]2C[C@@H](O)CN2C(=O)[C@@H](NC(=O)CCCCCCCCNC(=O)CCc2cccc(-c3ccc4nc(-c5cccnc5N)n(-c5ccc(C6(N)CCC6)cc5)c4n3)c2)C(C)(C)C)cc1 |  |
| Active | Cc1ncsc1-c1ccc(CNC(=O)[C@@H]2C[C@@H](O)CN2C(=O)[C@@H](NC(=O)CCOCCNC(=O)CCc2cccc(-c3ccc4nc(-c5cccnc5N)n(-c5ccc(C6(N)CCC6)cc5)c4n3)c2)C(C)(C)C)cc1 |  |

The remaining lines, values behind:

| Compound | Activity [1] | other results |
| --- | --- | --- |
| Cc1ncsc1-c1ccc(CNC(=O)[C@@H]2C[C@@H](O)CN2C(=O)[C@@H](NC(=O)COCCOCCOCCOCCOCC(=O)NCCc2cccc(-c3ccc4nc(-c5cccnc5N)n(-c5ccc(C6(N)CCC6)cc5)c4n3)c2)C(C)(C)C)cc1 | Active |  |
| Cc1ncsc1-c1ccc(CNC(=O)[C@@H]2C[C@@H](O)CN2C(=O)[C@@H](NC(=O)COCCOCCNC(=O)CCc2cccc(-c3ccc4nc(-c5cccnc5N)n(-c5ccc(C6(N)CCC6)cc5)c4n3)c2)C(C)(C)C)cc1 | Active |  |
| Cc1ncsc1-c1ccc(CNC(=O)[C@@H]2C[C@@H](O)CN2C(=O)[C@@H](NC(=O)CCCCCCCC(=O)NCCc2cccc(-c3ccc4nc(-c5cccnc5N)n(-c5ccc(C6(N)CCC6)cc5)c4n3)c2)C(C)(C)C)cc1 | Active |  |
| Cc1ncsc1-c1ccc(CNC(=O)[C@@H]2C[C@@H](O)CN2C(=O)[C@@H](NC(=O)CCCCCCCCCC(=O)NCCc2cccc(-c3ccc4nc(-c5cccnc5N)n(-c5ccc(C6(N)CCC6)cc5)c4n3)c2)C(C)(C)C)cc1 | Active | inhibition (PC-3): Active |
| Cc1ncsc1-c1ccc(CNC(=O)[C@@H]2C[C@@H](O)CN2C(=O)[C@@H](NC(=O)COCC(=O)NCCc2cccc(-c3ccc4nc(-c5cccnc5N)n(-c5ccc(C6(N)CCC6)cc5)c4n3)c2)C(C)(C)C)cc1 | Active |  |
| Cc1ncsc1-c1ccc(CNC(=O)[C@@H]2C[C@@H](O)CN2C(=O)[C@@H](NC(=O)COCCOCCOCCNC(=O)CCc2cccc(-c3ccc4nc(-c5cccnc5N)n(-c5ccc(C6(N)CCC6)cc5)c4n3)c2)C(C)(C)C)cc1 | Active |  |
| Cc1ncsc1-c1ccc([C@H](C)NC(=O)[C@H]2C[C@H](O)CN2C(=O)[C@@H](NC(=O)CCCCCCCCCCNC(=O)CCc2cccc(-c3ccc4nc(-c5cccnc5N)n(-c5ccc(C6(N)CCC6)cc5)c4n3)c2)C(C)(C)C)cc1 |  | IC50 [2]: 86 nM; IC50 [3]: 684 nM; IC50 [4]: 407 nM |
| Cc1ncsc1-c1ccc(CNC(=O)[C@@H]2C[C@@H](O)CN2C(=O)[C@@H](NC(=O)CCOCCC(=O)NCCc2cccc(-c3ccc4nc(-c5cccnc5N)n(-c5ccc(C6(N)CCC6)cc5)c4n3)c2)C(C)(C)C)cc1 | Active |  |
| Cc1ncsc1-c1ccc(CNC(=O)[C@@H]2C[C@@H](O)CN2C(=O)[C@@H](NC(=O)CCCCCCCCCCNC(=O)CCc2cccc(-c3ccc4nc(-c5cccnc5N)n(-c5ccc(C6(N)CCC6)cc5)c4n3)c2)C(C)(C)C)cc1 | Active | inhibition (PC-3): Active |
| Cc1ncsc1-c1ccc([C@H](C)NC(=O)[C@H]2C[C@H](OCc3ccccc3)CN2C(=O)[C@@H](NC(=O)CCCCCCCCCCNC(=O)CCc2cccc(-c3ccc4nc(-c5cccnc5N)n(-c5ccc(C6(N)CCC6)cc5)c4n3)c2)C(C)(C)C)cc1 |  | IC50 [2]: 558 nM; IC50 [3]: 1200 nM; IC50 (SW-620): > 10000 nM; IC50 [4]: 1800 nM |
| Cc1ncsc1-c1ccc(CNC(=O)[C@@H]2C[C@@H](O)CN2C(=O)[C@@H](NC(=O)COCCNC(=O)CCc2cccc(-c3ccc4nc(-c5cccnc5N)n(-c5ccc(C6(N)CCC6)cc5)c4n3)c2)C(C)(C)C)cc1 | Active |  |
| Cc1ncsc1-c1ccc(CNC(=O)[C@@H]2C[C@@H](O)CN2C(=O)[C@@H](NC(=O)CCOCCOCCNC(=O)CCc2cccc(-c3ccc4nc(-c5cccnc5N)n(-c5ccc(C6(N)CCC6)cc5)c4n3)c2)C(C)(C)C)cc1 | Active |  |
